Values after ≈ are worked out from the molar mass of the structure shown. Active and inactive are the calls of the source. No cut-off for these calls is given here.
Legend:
Bacillus subtilis [1] = assay: Antibacterial activity against Bacillus subtilis ATCC 6633 at 50 mg/ml after 24 hrs by agar diffusion test; type: functional; conditions: ATCC 6633, 24 h, read-out: DIZ
Summary of the method: (§1)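 Agar diffusion: wells in agar filled with […] DMSO solution of compound at various concentrations; diameter of clear zone around application point measured. Bacteria grown 24 h at 37 °C on nutrient agar. Compounds first screened at 50 mg/ml; those active then tested at lower concentrations. Bracketed value = lowest concentration (mg/ml) giving zone >11 mm, reported only if activity retained at ≤1.25 mg/ml.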

Escherichia coli [2] = assay: Antibacterial activity against Escherichia coli ATCC 8739 at 2 mg/ml after 24 hrs by agar diffusion test; type: functional, organism-based; summary of the method: as §1
Staphylococcus aureus [3] = assay: Antibacterial activity against Staphylococcus aureus NRRL B 313 assessed as concentration required to produce >11 mm of zone of inhibition after 24 hrs by agar diffusion test; type: functional
Summary of the method: (§2)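 Agar diffusion: bacteria grown 24 h at 37 °C on nutrient agar. Wells in the agar are filled with […] of compound solution in DMSO at various concentrations. The diameter of the clear zone around the application point is measured. Bracketed values give the lowest concentration (mg/ml) that produces a zone >11 mm. A first screen is run at 50 mg/ml.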

Priestia megaterium [4] = assay: Antibacterial activity against Bacillus megaterium NRRL 1353895 assessed as concentration required to produce >11 mm of zone of inhibition after 24 hrs by agar diffusion test; type: functional; summary of the method: as §1
Penicillium chrysogenum [5] = assay: Antifungal activity against Penicillium chrysogenum CECT 2802 at 2 mg/ml after 72 hrs by agar diffusion test; type: functional, organism-based
Summary of the method: (§3)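 Agar diffusion: yeasts grown on yeast peptone dextrose agar and fungi on potato dextrose agar. Wells are filled with […] of compound solution in DMSO at various concentrations, and the clear-zone diameter is measured. Bracketed values give the lowest concentration (mg/ml) that produces a zone >11 mm. A first screen is run at 50 mg/ml.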

Bacillus mycoides [6] = assay: Antibacterial activity against Bacillus mycoides DSMZ 274 at 50 mg/ml after 24 hrs by agar diffusion test; type: functional; conditions: DSMZ 274, 24 h, read-out: DIZ; summary of the method: as §1
Acinetobacter johnsonii [7] = assay: Antibacterial activity against Acinetobacter johnsonii ATCC 17909 at 50 mg/ml after 24 hrs by agar diffusion test; type: functional; conditions: ATCC 17909, 24 h, read-out: DIZ; summary of the method: as §1
Candida tropicalis [8] = assay: Antifungal activity against Candida tropicalis ATCC 20336 at 2 mg/ml after 72 hrs by agar diffusion test; type: functional, organism-based; summary of the method: as §3
Saccharomyces cerevisiae [9] = assay: Antifungal activity against Saccharomyces cerevisiae ATCC 9763 at 2 mg/ml after 72 hrs by agar diffusion test; type: functional, organism-based; summary of the method: as §3
Saccharomyces cerevisiae [10] = assay: Antifungal activity against Saccharomyces cerevisiae ATCC 9763 at 50 mg/ml after 72 hrs by agar diffusion test; type: functional; conditions: ATCC 9763, 72 h, read-out: DIZ; summary of the method: as §3
Bacillus subtilis [11] = assay: Antibacterial activity against Bacillus subtilis ATCC 6633 assessed as concentration required to produce >11 mm of zone of inhibition after 24 hrs by agar diffusion test; type: functional; summary of the method: as §1
Bacillus mycoides [12] = assay: Antibacterial activity against Bacillus mycoides DSMZ 274 assessed as concentration required to produce >11 mm of zone of inhibition after 24 hrs by agar diffusion test; type: functional; summary of the method: as §1
Bacillus cereus [13] = assay: Antibacterial activity against Bacillus cereus ATCC 11778 at 2 mg/ml after 24 hrs by agar diffusion test; type: functional, organism-based; summary of the method: as §1
Acinetobacter johnsonii [14] = assay: Antibacterial activity against Acinetobacter johnsonii ATCC 17909 assessed as concentration required to produce >11 mm of zone of inhibition after 24 hrs by agar diffusion test; type: functional; summary of the method: as §1
Candida tropicalis [15] = assay: Antifungal activity against Candida tropicalis ATCC 20336 assessed as concentration required to produce >11 mm of zone of inhibition after 72 hrs by agar diffusion test; type: functional; summary of the method: as §3
Micrococcus luteus [16] = assay: Antibacterial activity against Sarcina lutea ATCC 9341 at 50 mg/ml after 24 hrs by agar diffusion test; type: functional; conditions: ATCC 9341, 24 h, read-out: DIZ; summary of the method: as §2
Bacillus [17] = assay: Antibacterial activity against Bacillus idosus B 241 at 50 mg/ml after 24 hrs by agar diffusion test; type: functional; conditions: B 241, 24 h, read-out: DIZ; summary of the method: as §1
Bacillus cereus [18] = assay: Antibacterial activity against Bacillus cereus ATCC 11778 assessed as concentration required to produce >11 mm of zone of inhibition after 24 hrs by agar diffusion test; type: functional; summary of the method: as §1
Acinetobacter johnsonii [19] = assay: Antibacterial activity against Acinetobacter johnsonii ATCC 17909 at 2 mg/ml after 24 hrs by agar diffusion test; type: functional; summary of the method: as §1
Micrococcus luteus [20] = assay: Antibacterial activity against Micrococcus luteus ATCC 9631 at 50 mg/ml after 24 hrs by agar diffusion test; type: functional; conditions: ATCC 9631, 24 h, read-out: DIZ; summary of the method: as §1
Bacillus mycoides [21] = assay: Antibacterial activity against Bacillus mycoides DSMZ 274 at 2 mg/ml after 24 hrs by agar diffusion test; type: functional, organism-based; summary of the method: as §1
Bacillus subtilis [22] = assay: Antibacterial activity against Bacillus subtilis ATCC 6633 at 2 mg/ml after 24 hrs by agar diffusion test; type: functional, organism-based; summary of the method: as §1
Micrococcus luteus [23] = assay: Antibacterial activity against Micrococcus luteus ATCC 9631 at 2 mg/ml after 24 hrs by agar diffusion test; type: functional, organism-based; summary of the method: as §1
Penicillium chrysogenum [24] = assay: Antifungal activity against Penicillium chrysogenum CECT 2802 at 50 mg/ml after 72 hrs by agar diffusion test; type: functional; conditions: CECT 2802, 72 h, read-out: DIZ; summary of the method: as §3
Micrococcus luteus [25] = assay: Antibacterial activity against Sarcina lutea ATCC 9341 at 2 mg/ml after 24 hrs by agar diffusion test; type: functional, organism-based; summary of the method: as §1
Staphylococcus aureus [26] = assay: Antibacterial activity against Staphylococcus aureus NRRL B 313 at 50 mg/ml after 24 hrs by agar diffusion test; type: functional; conditions: NRRL B 313, 24 h, read-out: DIZ; summary of the method: as §2
Bacillus [27] = assay: Antibacterial activity against Bacillus idosus B 241 at 2 mg/ml after 24 hrs by agar diffusion test; type: functional, organism-based; summary of the method: as §1
[28] = system: Mycobacterium tuberculosis; assay: Antimycobacterial activity against Mycobacterium tuberculosis H37Rv after 45 days; type: functional
Summary of the method: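 Canetti proportion method. Compound in DMSO is added to Löwenstein–Jensen egg medium before coagulation (30 min, 85 °C), tested at three levels plus a lower one where needed. Tubes are inoculated with H37Rv at 10⁵ cells/ml and incubated 45 days at 37 °C. Colony counts versus drug-free control give percentage inhibition.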

Candida tropicalis [29] = assay: Antifungal activity against Candida tropicalis ATCC 20336 at 50 mg/ml after 72 hrs by agar diffusion test; type: functional; conditions: ATCC 20336, 72 h, read-out: DIZ; summary of the method: as §3
Bacillus cereus [30] = assay: Antibacterial activity against Bacillus cereus ATCC 11778 at 50 mg/ml after 24 hrs by agar diffusion test; type: functional; conditions: ATCC 11778, 24 h, read-out: DIZ; summary of the method: as §1
Escherichia coli [31] = assay: Antibacterial activity against Escherichia coli ATCC 8739 assessed as concentration required to produce >11 mm of zone of inhibition after 24 hrs by agar diffusion test; type: functional; summary of the method: as §1
Staphylococcus aureus [32] = assay: Antibacterial activity against Staphylococcus aureus NRRL B 313 at 2 mg/ml after 24 hrs by agar diffusion test; type: functional, organism-based; summary of the method: as §2
Priestia megaterium [33] = assay: Antibacterial activity against Bacillus megaterium NRRL 1353895 at 2 mg/ml after 24 hrs by agar diffusion test; type: functional, organism-based; summary of the method: as §1
Saccharomyces cerevisiae [34] = assay: Antifungal activity against Saccharomyces cerevisiae ATCC 9763 assessed as concentration required to produce >11 mm of zone of inhibition after 72 hrs by agar diffusion test; type: functional; summary of the method: as §3
Priestia megaterium [35] = assay: Antibacterial activity against Bacillus megaterium NRRL 1353895 at 50 mg/ml after 24 hrs by agar diffusion test; type: functional; conditions: NRRL 1353895, 24 h, read-out: DIZ; summary of the method: as §1
Bacillus [36] = assay: Antibacterial activity against Bacillus idosus B 241 assessed as concentration required to produce >11 mm of zone of inhibition after 24 hrs by agar diffusion test; type: functional; summary of the method: as §1
Escherichia coli [37] = assay: Antibacterial activity against Escherichia coli ATCC 8739 at 50 mg/ml after 24 hrs by agar diffusion test; type: functional; conditions: ATCC 8739, 24 h, read-out: DIZ; summary of the method: as §1

Compound: CC[C@H](CO)NCc1ccc2c(c1)Cc1ccccc1-2
- zone of inhibition at 50000 µg/mL (Bacillus subtilis [1]): 18 mm
- diameter of the inhibition zone (DIZ) (Escherichia coli [2]): inactive
- Activity (Staphylococcus aureus [3]): 1.25 mg/mL
- Activity (Priestia megaterium [4]): 1.25 mg/mL
- diameter of the inhibition zone (DIZ) (Penicillium chrysogenum [5]): inactive
- zone of inhibition at 50000 µg/mL (Bacillus mycoides [6]): 20 mm
- zone of inhibition at 50000 µg/mL (Acinetobacter johnsonii [7]): 17 mm
- diameter of the inhibition zone (DIZ) (Candida tropicalis [8]): inactive
- diameter of the inhibition zone (DIZ) (Saccharomyces cerevisiae [9]): inactive
- zone of inhibition at 50000 µg/mL (Saccharomyces cerevisiae [10]): 20 mm
- Activity (Bacillus subtilis [11]): 1.25 mg/mL
- Activity (Bacillus mycoides [12]): 1.25 mg/mL
- diameter of the inhibition zone (DIZ) (Bacillus cereus [13]): inactive
- Activity (Acinetobacter johnsonii [14]): 1.25 mg/mL
- Activity (Candida tropicalis [15]): 0.06 mg/mL
- zone of inhibition at 50000 µg/mL (Micrococcus luteus [16]): 18 mm
- zone of inhibition at 50000 µg/mL (Bacillus [17]): 17 mm
- Activity (Bacillus cereus [18]): 1.25 mg/mL
- diameter of the inhibition zone (DIZ) (Acinetobacter johnsonii [19]): inactive
- zone of inhibition at 50000 µg/mL (Micrococcus luteus [20]): 16 mm
- diameter of the inhibition zone (DIZ) (Bacillus mycoides [21]): inactive
- diameter of the inhibition zone (DIZ) (Bacillus subtilis [22]): inactive
- diameter of the inhibition zone (DIZ) (Micrococcus luteus [23]): inactive
- zone of inhibition at 50000 µg/mL (Penicillium chrysogenum [24]): 30 mm
- diameter of the inhibition zone (DIZ) (Micrococcus luteus [25]): inactive
- zone of inhibition at 50000 µg/mL (Staphylococcus aureus [26]): 17 mm
- diameter of the inhibition zone (DIZ) (Bacillus [27]): inactive
- MIC [28]: 18.7 µM (≈ 5.01 µg/mL)
- zone of inhibition at 50000 µg/mL (Candida tropicalis [29]): 21 mm
- zone of inhibition at 50000 µg/mL (Bacillus cereus [30]): 16 mm
- Activity (Escherichia coli [31]): 1.25 mg/mL
- diameter of the inhibition zone (DIZ) (Staphylococcus aureus [32]): inactive
- diameter of the inhibition zone (DIZ) (Priestia megaterium [33]): inactive
- Activity (Saccharomyces cerevisiae [34]): 1.25 mg/mL
- zone of inhibition at 50000 µg/mL (Priestia megaterium [35]): 16 mm
- Activity (Bacillus [36]): 0.6 mg/mL
- zone of inhibition at 50000 µg/mL (Escherichia coli [37]): 16 mm

Source: ChEMBL document CHEMBL1932986, “Synthesis and in vitro antimycobacterial activity of compounds derived from (R)- and (S)-2-amino-1-butanol - The crucial role of the configuration” (Eur J Med Chem, 2012)
